According to ChEMBL document CHEMBL3992553, “New nitrofurans amenable by isocyanide multicomponent chemistry are active against multidrug-resistant and poly-resistant Mycobacterium tuberculosis” (Bioorg Med Chem, 2017):
In brackets after ≈: the same amount, converted by molar mass.

Tests used:
Staphylococcus aureus [1] = assay: Antibacterial activity against methicillin-resistant Staphylococcus aureus DSM 11822 after 18 hrs; assay type: functional; conditions: DSM 11822, 18 h
Procedure, shortened: (§1)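 Broth microdilution MIC. Gram-negatives grown overnight at 37 °C in Müller-Hinton broth + 1% glucose, pH 7.2; Gram-positives in trypticase soy broth with yeast extract, pH 7.2. Inoculum 5×10^5 cfu/mL final. Serial dilutions from 100 µM down to 0.2 µM, DMSO ≤1%. 18 h at 37 °C, moist; OD600. MIC = lowest concentration completely suppressing growth.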

Staphylococcus aureus [2] = assay: Antibacterial activity against methicillin-resistant Staphylococcus aureus RKI 11-02670 after 18 hrs; assay type: functional; conditions: RKI 11-02670, 18 h; procedure, shortened: as §1
Enterococcus faecium = assay: Antibacterial activity against Enterococcus faecium DSM 20477 after 18 hrs; assay type: functional; conditions: DSM 20477, 18 h; procedure, shortened: as §1
Escherichia coli [3] = assay: Antibacterial activity against Escherichia coli DSM 1116 after 18 hrs; assay type: functional; conditions: DSM 1116, 18 h; procedure, shortened: as §1
Pseudomonas aeruginosa [4] = assay: Antibacterial activity against Pseudomonas aeruginosa PA7 DSM 24068 after 18 hrs; assay type: functional; conditions: PA7 DSM 24068, 18 h; procedure, shortened: as §1
Acinetobacter baumannii = assay: Antibacterial activity against Acinetobacter baumannii DSM 30007 after 18 hrs; assay type: functional; conditions: DSM 30007, 18 h; procedure, shortened: as §1
Klebsiella pneumoniae = assay: Antibacterial activity against Klebsiella pneumoniae DSM 11678 after 18 hrs; assay type: functional; conditions: DSM 11678, 18 h; procedure, shortened: as §1
[5] = tested on: Mycobacterium tuberculosis; assay: Antimycobacterial activity against Mycobacterium tuberculosis H37Rv after 7 days by REMA; assay type: functional; conditions: 168 h
Procedure, shortened: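 REMA. 3-week H37Rv culture (2nd generation on Löwenstein–Jensen) vortexed with glass beads, set to 1.0 McFarland in 7H9, diluted 20-fold in 7H9 + OADC. 2-fold dilutions, final 1.6–400 µg/mL, 200 µL wells. 7 days at 35 °C, then resazurin 18 h. Fluorescence ex 520/em 590. MIC where signal plateaued or matched the 1% population control (t test).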

Escherichia coli [6] = assay: Growth inhibition of Escherichia coli DSM 1116 at 100 uM after 18 hrs relative to control; assay type: functional; conditions: DSM 1116, 18 h, read-out: GI
Procedure, shortened: (§2)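 Gram-negative culture grown overnight at 37 °C in Müller-Hinton broth + 1% glucose, pH 7.2, then tested at 5×10^5 cfu/mL final. Compound at 100 µM from DMSO stock, DMSO ≤1%. Incubated 18 h at 37 °C under moist conditions. OD600 read; value reported as % growth inhibition.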

Pseudomonas aeruginosa [7] = assay: Growth inhibition of Pseudomonas aeruginosa PA7 DSM 24068 at 100 uM after 18 hrs relative to control; assay type: functional; conditions: PA7 DSM 24068, 18 h, read-out: GI; procedure, shortened: as §2
[8] = (§3) Cytotoxicity against mouse L929 cells assessed as reduction in cell viability after 5 days by WST1 assay; assay type: cell-based; conditions: mouse, L929 cells
Procedure, shortened: (§4)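 KB-3-1 or L929 cells, 1500 per well, in DMEM + 5% FBS. Exposed to serially diluted compound for 5 days. WST-1 added, plates incubated at 37 °C (20 min for KB-3-1), absorbance read at 450 nm (reference 600 nm). Viability given as % of controls.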

L929 = assay: as §3; assay type: cell-based; conditions: Mus musculus, L929, 120 h; procedure, shortened: as §4
[9] = (§5) Cytotoxicity against human KB-3-1 cells assessed as reduction in cell viability after 5 days by WST1 assay; assay type: cell-based; conditions: human, KB-3-1 cells; procedure, shortened: as §4
KB 3-1 = assay: as §5; assay type: cell-based; conditions: Homo sapiens, KB 3-1, 120 h; procedure, shortened: as §4
[10] = (§6) Cytotoxicity against human MCF7 cells assessed as reduction in cell viability after 5 days by WST1 assay; assay type: cell-based; conditions: human, MCF7 cells
Procedure, shortened: (§7)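 MCF-7 cells, 3000 per well, in RPMI + 5% FBS, 0.5% NEAA, 0.5% GlutaMAX and insulin 5 µg/mL. Exposed to serially diluted compound for 5 days. WST-1 incubation 2 h at 37 °C, absorbance read at 450 nm (reference 600 nm). Viability given as % of controls.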

MCF7 = assay: as §6; assay type: cell-based; conditions: Homo sapiens, MCF7, 120 h; procedure, shortened: as §7
[11] = Cytotoxicity against human FS4-LTM cells assessed as reduction in cell viability after 24 hrs by WST1 assay; assay type: cell-based; conditions: for IC50: Homo sapiens, FS4-LTM, 24 h; for IC90 at 24 h: human, FS4-LTM cells
Procedure, shortened: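 FS4-LTM conditionally immortalized human fibroblasts, kept without doxycycline for primary-like behaviour, in DMEM + 5% FBS. Exposed to serially diluted compound for 24 h. WST-1 added, plates incubated at 37 °C, absorbance read at 450 nm (reference 600 nm). Viability given as % of controls set to 100%.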

Compound | MIC (Staphylococcus aureus [1]) [µM] | EC50 (Staphylococcus aureus [2]) | MIC (Staphylococcus aureus [2]) | MIC (Enterococcus faecium) | MIC (Acinetobacter baumannii) | MIC (Klebsiella pneumoniae) | MIC [5] [µM] | inhibition of growth at 100 µM (Escherichia coli [6]) [%] | inhibition of growth at 100 µM (Pseudomonas aeruginosa [7]) [%] | further results
CC(C)(C)NC(=O)C1(C)COCC(=O)N1/N=C/c1ccc([N+](=O)[O-])o1 (stereo not given) | > 100 | 50 µM | > 100 µM | > 100 µM | > 100 µM | > 100 µM | > 100 | – | – | EC50 (Enterococcus faecium): > 100 µM; EC50 (Escherichia coli [3]): > 100 µM; MIC (Escherichia coli [3]): > 100 µM; EC50 (Pseudomonas aeruginosa [4]): > 100 µM; MIC (Pseudomonas aeruginosa [4]): > 100 µM; EC50 (Acinetobacter baumannii): > 100 µM; EC50 (Klebsiella pneumoniae): > 100 µM
CC1(C(=O)NCc2ccccc2)CCC(=O)N1/N=C/c1ccc([N+](=O)[O-])o1 (stereo not given) | 95 (≈ 35.2 µg/mL) | 67 µM | 95 µM | > 100 µM | – | – | > 100 | 85 | 90 | –
CC1(C(=O)NC2CCCCC2)CCCC(=O)N1/N=C/c1ccc([N+](=O)[O-])o1 (stereo not given) | 100 (≈ 37.6 µg/mL) | 70 µM | 100 µM | > 100 µM | > 100 µM | > 100 µM | 33 (≈ 12.4 µg/mL) | 81 | 88 | IC90 at 120 h [8]: > 100 µM; IC50 (L929): 50 to 50.2 µM; IC90 at 120 h [9]: 100 µM; IC50 (KB 3-1): 61 µM; IC90 at 120 h [10]: 100 µM; IC50 (MCF7): 19 µM; IC50 [11]: 19.3 to 100 µM; IC90 at 24 h [11]: ≥ 100 µM
CC1(C(=O)NCc2ccc(Cl)cc2)CCC(=O)N1/N=C/c1ccc([N+](=O)[O-])o1 (stereo not given) | > 100 | > 100 µM | > 100 µM | > 100 µM | – | – | > 100 | 82 | 89 | –
CC1(C(=O)NCc2ccccc2)CSCC(=O)N1/N=C/c1ccc([N+](=O)[O-])o1 (stereo not given) | > 100 | 64 µM | > 100 µM | > 100 µM | > 100 µM | > 100 µM | > 100 | – | – | EC50 (Enterococcus faecium): > 100 µM; EC50 (Escherichia coli [3]): > 100 µM; MIC (Escherichia coli [3]): > 100 µM; EC50 (Pseudomonas aeruginosa [4]): > 100 µM; MIC (Pseudomonas aeruginosa [4]): > 100 µM; EC50 (Acinetobacter baumannii): > 100 µM; EC50 (Klebsiella pneumoniae): > 100 µM
CC1(C(=O)NC2CCCCC2)CSCC(=O)N1/N=C/c1ccc([N+](=O)[O-])o1 (stereo not given) | 100 (≈ 39.4 µg/mL) | 55 µM | 100 µM | > 100 µM | > 100 µM | > 100 µM | 32 (≈ 12.6 µg/mL) | 84 | 91 | IC90 at 120 h [8]: > 100 µM; IC50 (L929): 50 µM; IC90 at 120 h [9]: 100 µM; IC50 (KB 3-1): 16 µM; IC90 at 120 h [10]: > 100 µM; IC50 (MCF7): 8.7 µM; IC50 [11]: 8.7 to 100 µM; IC90 at 24 h [11]: ≥ 100 µM
CC1(C(=O)NCc2ccccc2)COCC(=O)N1/N=C/c1ccc([N+](=O)[O-])o1 (stereo not given) | 100 (≈ 38.6 µg/mL) | 77 µM | 100 µM | > 100 µM | – | – | 65 (≈ 25.1 µg/mL) | 83 | 86 | –
CC1(C(=O)NCc2ccc(Cl)cc2)CCCC(=O)N1/N=C/c1ccc([N+](=O)[O-])o1 (stereo not given) | 100 (≈ 41.9 µg/mL) | 75 µM | 100 µM | > 100 µM | – | – | > 100 | 84 | 98 | –
CC1(C(=O)NC2CCCCC2)COCC(=O)N1/N=C/c1ccc([N+](=O)[O-])o1 (stereo not given) | 100 (≈ 37.8 µg/mL) | 75 µM | 100 µM | > 100 µM | – | – | 66 (≈ 25 µg/mL) | 84 | 90 | –
O=C(O)c1cn(C2CC2)c2cc(N3CCNCC3)c(F)cc2c1=O [CIPROFLOXACIN] | – | – | – | 8 µg/mL | 0.2 µg/mL | 0.07 µg/mL | – | – | – | EC50 (Enterococcus faecium): 2.29 µg/mL; EC50 (Escherichia coli [3]): 0.01 µg/mL; EC50 (Acinetobacter baumannii): 0.2 µg/mL; EC50 (Klebsiella pneumoniae): 0.05 µg/mL
CC1(C(=O)NCc2ccccc2)CCCC(=O)N1/N=C/c1ccc([N+](=O)[O-])o1 (stereo not given) | 100 (≈ 38.4 µg/mL) | 75 µM | 100 µM | > 100 µM | – | – | 65 (≈ 25 µg/mL) | 87 | 85 | –
CC1(C(=O)NC2CCCCC2)CN(S(C)(=O)=O)CC(=O)N1/N=C/c1ccc([N+](=O)[O-])o1 (stereo not given) | > 100 | 35.7 µM | > 100 µM | > 100 µM | > 100 µM | > 100 µM | 55 (≈ 25.1 µg/mL) | – | – | EC50 (Enterococcus faecium): > 100 µM; EC50 (Escherichia coli [3]): > 100 µM; MIC (Escherichia coli [3]): > 100 µM; EC50 (Pseudomonas aeruginosa [4]): > 100 µM; MIC (Pseudomonas aeruginosa [4]): > 100 µM; EC50 (Acinetobacter baumannii): > 100 µM; EC50 (Klebsiella pneumoniae): > 100 µM
CC(=O)NC[C@H]1CN(c2ccc(N3CCOCC3)c(F)c2)C(=O)O1 [LINEZOLID] | – | 0.25 µg/mL | 0.62 µg/mL | – | – | – | – | – | – | –
CC(C)(C)NC(=O)C1(C)CCCC(=O)N1/N=C/c1ccc([N+](=O)[O-])o1 (stereo not given) | 100 (≈ 35 µg/mL) | 76 µM | 100 µM | > 100 µM | – | – | 71 (≈ 24.9 µg/mL) | 83 | 85 | –
NCC[C@H](O)C(=O)N[C@@H]1C[C@H](N)[C@@H](O[C@H]2O[C@H](CN)[C@@H](O)[C@H](O)[C@H]2O)[C@H](O)[C@H]1O[C@H]1O[C@H](CO)[C@@H](O)[C@H](N)[C@H]1O [AMIKACIN] | – | – | – | – | – | – | – | – | – | EC50 (Pseudomonas aeruginosa [4]): 3.8 µg/mL; MIC (Pseudomonas aeruginosa [4]): 4.5 µg/mL
CC(C)(C)NC(=O)C1(C)CCC(=O)N1/N=C/c1ccc([N+](=O)[O-])o1 (stereo not given) | > 100 | 91 µM | > 100 µM | > 100 µM | – | – | > 100 | 86 | 92 | –
CC1(C(=O)NC2CCCCC2)CCC(=O)N1/N=C/c1ccc([N+](=O)[O-])o1 (stereo not given) | > 100 | 79 µM | ≥ 100 µM | > 100 µM | – | – | 70 (≈ 25.4 µg/mL) | 85 | 90 | –
